Legend:
[1] = test system: Rattus norvegicus; test: Antihypertensive activity in Norwegian albino rat model of DOCA-salt-induced hypertension assessed as inhibition of systolic blood pressure at 10 mg/kg, po after 6 hrs by non-invasive tail cuff method relative to control; type: functional
Summary of the method: (§1)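 DOCA-salt hypertensive rats; systolic pressure by tail cuff after 10 mg/kg, recorded hourly from 0 to 10 h; percent inhibition computed. Data as mean ± SEM, repeated-measures ANOVA.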

[2] = test system: Rattus norvegicus; test: Antihypertensive activity in Norwegian albino rat model of DOCA-salt-induced hypertension assessed as inhibition of systolic blood pressure at 10 mg/kg, po after 2 hrs by non-invasive tail cuff method relative to control; type: functional; summary of the method: as §1
[3] = test system: Rattus norvegicus; test: Antihypertensive activity in Norwegian albino rat model of DOCA-salt-induced hypertension assessed as inhibition of systolic blood pressure at 10 mg/kg, po after 3 hrs by non-invasive tail cuff method relative to control; type: functional; summary of the method: as §1
[4] = Inhibition of porcine kidney ACE assessed as reduction in hippuryl-histidyl-leucine hydrolysis to hippuric acid release incubated for 30 mins high-throughput colorimetric method; set-up: species or system Sus scrofa
Summary of the method: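 Porcine kidney ACE in 1 M sodium borate buffer pH 8.2 with 0.3 M NaCl and 5 mM HHL substrate (stock); 37 °C for 30 min, stopped with 1 M HCl. Released hippuric acid complexed with pyridine and benzene sulfonyl chloride, cooled on ice, yellow colour read at 410 nm; IC50 from log plots, at least five determinations per concentration.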

[5] = test system: Rattus norvegicus; test: Antihypertensive activity in Norwegian albino rat model of DOCA-salt-induced hypertension assessed as inhibition of systolic blood pressure at 10 mg/kg, po after 8 hrs by non-invasive tail cuff method relative to control; type: functional; summary of the method: as §1
[6] = test system: Rattus norvegicus; test: Antihypertensive activity in Norwegian albino rat model of DOCA-salt-induced hypertension assessed as inhibition of systolic blood pressure at 10 mg/kg, po after 10 hrs by non-invasive tail cuff method relative to control; type: functional; summary of the method: as §1
[7] = test system: Rattus norvegicus; test: Antihypertensive activity in Norwegian albino rat model of DOCA-salt-induced hypertension assessed as inhibition of systolic blood pressure at 10 mg/kg, po after 4 hrs by non-invasive tail cuff method relative to control; type: functional; summary of the method: as §1
[8] = test system: Rattus norvegicus; test: Antihypertensive activity in Norwegian albino rat model of DOCA-salt-induced hypertension assessed as inhibition of systolic blood pressure at 10 mg/kg, po after 5 hrs by non-invasive tail cuff method relative to control; type: functional; summary of the method: as §1
[9] = target: Myosin light chain kinase, smooth muscle (Homo sapiens, UniProt Q15746); test: Inhibition of MLCK (unknown origin) incubated for 15 mins using [gamma-32P]-ATP by scintillation counting method
Summary of the method: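 Active MLCK thawed on ice with kinase assay and dilution buffers and substrate; reaction with γ-32P-ATP incubated 15 min at 30 °C in a water bath, spotted on phosphocellulose P81 paper, washed three times ~10 min in 1% phosphoric acid. Radioactivity by scintillation counting, blank-corrected cpm converted to specific activity (nmol/min/mg); IC50 from log plots, at least five determinations per concentration.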

[10] = test system: Rattus norvegicus; test: Antihypertensive activity in Norwegian albino rat model of DOCA-salt-induced hypertension assessed as inhibition of systolic blood pressure at 10 mg/kg, po after 1 hr by non-invasive tail cuff method relative to control; type: functional; summary of the method: as §1
[11] = test system: Rattus norvegicus; test: Antihypertensive activity in Norwegian albino rat model of DOCA-salt-induced hypertension assessed as inhibition of systolic blood pressure at 10 mg/kg, po after 7 hrs by non-invasive tail cuff method relative to control; type: functional; summary of the method: as §1
[12] = test system: Rattus norvegicus; test: Antihypertensive activity in Norwegian albino rat model of DOCA-salt-induced hypertension assessed as inhibition of systolic blood pressure at 10 mg/kg, po after 9 hrs by non-invasive tail cuff method relative to control; type: functional; summary of the method: as §1
[13] = test system: Rattus norvegicus; test: Antihypertensive activity in Norwegian albino rat assessed as inhibition of systolic blood pressure at 10 mg/kg, po after 0.15 hrs by invasive carotid artery cannulation method relative to control; type: functional
[14] = physchem; details: buffer, pH 7.4
[15] = test system: Rattus norvegicus; test: Antihypertensive activity in Norwegian albino rat assessed as inhibition of systolic blood pressure at 10 mg/kg, po after 4 hrs by invasive carotid artery cannulation method relative to control; type: functional
[16] = test system: Rattus norvegicus; test: Antihypertensive activity in Norwegian albino rat assessed as inhibition of systolic blood pressure at 10 mg/kg, po after 3 hrs by invasive carotid artery cannulation method relative to control; type: functional
[17] = test system: Rattus norvegicus; test: Antihypertensive activity in Norwegian albino rat assessed as inhibition of systolic blood pressure at 10 mg/kg, po after 0.3 hrs by invasive carotid artery cannulation method relative to control; type: functional
[18] = test system: Rattus norvegicus; test: Gastrointestinal toxicity in Norwegian rat assessed as ulcerative index at 50 mg/kg, po after 17 hrs; type: organism-based; details: in vivo
[19] = test system: Rattus norvegicus; test: Antihypertensive activity in Norwegian albino rat assessed as inhibition of systolic blood pressure at 10 mg/kg, po after 2 hrs by invasive carotid artery cannulation method relative to control; type: functional
[20] = test system: Rattus norvegicus; test: Antihypertensive activity in Norwegian albino rat assessed as inhibition of systolic blood pressure at 10 mg/kg, po after 1 hr by invasive carotid artery cannulation method relative to control; type: functional

Sequence of Myosin light chain kinase, smooth muscle (Q15746 whole entry): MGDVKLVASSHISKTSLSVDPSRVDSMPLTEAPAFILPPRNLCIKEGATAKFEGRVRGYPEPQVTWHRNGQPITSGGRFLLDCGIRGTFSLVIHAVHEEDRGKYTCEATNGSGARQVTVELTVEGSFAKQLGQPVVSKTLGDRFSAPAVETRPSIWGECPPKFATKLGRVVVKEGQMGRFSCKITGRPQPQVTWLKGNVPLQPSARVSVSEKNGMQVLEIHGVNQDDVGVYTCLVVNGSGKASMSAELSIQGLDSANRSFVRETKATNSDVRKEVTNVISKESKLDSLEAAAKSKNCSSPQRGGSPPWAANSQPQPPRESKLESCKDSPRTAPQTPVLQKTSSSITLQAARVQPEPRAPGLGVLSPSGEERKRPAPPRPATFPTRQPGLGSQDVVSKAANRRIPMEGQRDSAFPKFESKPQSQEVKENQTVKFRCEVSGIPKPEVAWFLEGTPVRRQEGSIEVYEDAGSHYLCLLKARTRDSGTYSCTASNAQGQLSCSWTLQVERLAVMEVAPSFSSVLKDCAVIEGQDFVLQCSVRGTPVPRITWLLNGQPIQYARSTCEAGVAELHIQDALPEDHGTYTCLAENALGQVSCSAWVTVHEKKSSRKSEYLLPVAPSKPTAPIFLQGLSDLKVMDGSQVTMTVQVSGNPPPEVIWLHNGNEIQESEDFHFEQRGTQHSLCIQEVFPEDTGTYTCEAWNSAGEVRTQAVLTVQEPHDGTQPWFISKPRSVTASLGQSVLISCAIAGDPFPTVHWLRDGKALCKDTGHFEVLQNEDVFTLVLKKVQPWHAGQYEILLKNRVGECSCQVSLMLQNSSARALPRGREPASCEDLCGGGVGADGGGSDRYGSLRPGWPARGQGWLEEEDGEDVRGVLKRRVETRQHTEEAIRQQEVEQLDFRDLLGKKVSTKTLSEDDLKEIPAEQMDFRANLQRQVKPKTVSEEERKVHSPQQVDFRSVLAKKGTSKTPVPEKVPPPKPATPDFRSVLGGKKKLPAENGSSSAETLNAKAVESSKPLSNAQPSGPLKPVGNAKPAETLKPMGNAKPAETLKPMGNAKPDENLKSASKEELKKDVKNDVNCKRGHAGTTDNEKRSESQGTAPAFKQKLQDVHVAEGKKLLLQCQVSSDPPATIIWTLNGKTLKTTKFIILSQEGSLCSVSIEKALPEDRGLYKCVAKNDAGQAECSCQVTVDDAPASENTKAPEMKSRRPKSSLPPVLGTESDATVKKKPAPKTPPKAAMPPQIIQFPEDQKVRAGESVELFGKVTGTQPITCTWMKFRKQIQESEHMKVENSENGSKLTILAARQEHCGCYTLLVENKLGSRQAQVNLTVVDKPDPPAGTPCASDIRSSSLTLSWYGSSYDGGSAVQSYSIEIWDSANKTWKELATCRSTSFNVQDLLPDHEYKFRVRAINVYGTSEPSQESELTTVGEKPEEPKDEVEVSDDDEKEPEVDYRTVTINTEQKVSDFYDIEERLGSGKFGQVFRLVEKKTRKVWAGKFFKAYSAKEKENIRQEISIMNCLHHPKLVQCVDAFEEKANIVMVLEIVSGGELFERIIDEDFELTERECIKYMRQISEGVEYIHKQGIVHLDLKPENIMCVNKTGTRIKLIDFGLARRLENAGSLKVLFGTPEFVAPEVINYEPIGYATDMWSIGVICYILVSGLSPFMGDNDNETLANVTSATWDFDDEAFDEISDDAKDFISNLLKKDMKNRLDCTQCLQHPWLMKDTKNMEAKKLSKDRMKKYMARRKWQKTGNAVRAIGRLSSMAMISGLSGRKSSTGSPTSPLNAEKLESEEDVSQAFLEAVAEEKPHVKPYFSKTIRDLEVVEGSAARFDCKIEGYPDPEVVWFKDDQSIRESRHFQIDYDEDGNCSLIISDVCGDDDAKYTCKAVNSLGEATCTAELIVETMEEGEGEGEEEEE

SMILES | IC50 [4] | IC50 ([9]; read-out: IC50) | IC50 ([9]; read-out: pIC50 (converted)) | inhibition in vivo at 10 mg/kg [1] | inhibition in vivo at 10 mg/kg [2] | inhibition in vivo at 10 mg/kg [3] | inhibition in vivo at 10 mg/kg [5] | inhibition in vivo at 10 mg/kg [6] | inhibition in vivo at 10 mg/kg [7] | inhibition in vivo at 10 mg/kg [8] | inhibition in vivo at 10 mg/kg [10] | inhibition in vivo at 10 mg/kg [11] | inhibition in vivo at 10 mg/kg [12] | also measured
Cc1cc(C)nc(Nc2nc3ccccc3s2)n1 | > 100 µM | > 100 µM | – | 7.11% | 0% | 0.44% | 8.44% | 8.89% | 1.33% | 5.33% | 0.44% | 8.44% | 8.89% | –
COC(=O)C1=C(C)N=C2Sc3ccccc3N2C1c1ccccc1Cl (stereo not drawn) | > 100 µM | 9.8 µM | 10200 µM | 24.8% | 2.65% | 14.6% | 28.8% | 33.6% | 18.1% | 22.6% | 1.77% | 27% | 31.4% | –
COC(=O)C1=C(C)N=C2Sc3ccccc3N2C1c1ccc(Cl)cc1 (stereo not drawn) | > 100 µM | 9.1 µM | 11000 µM | 28.8% | 11.5% | 14.6% | 33.6% | 40.3% | 24.8% | 28.8% | 2.65% | 31.4% | 38% | inhibition in vivo at 10 mg/kg [13]: 2.21%; logD [14]: 5.44; inhibition in vivo at 10 mg/kg [15]: 49.6%; inhibition in vivo at 10 mg/kg [16]: 31%; inhibition in vivo at 10 mg/kg [17]: 4.42%; UI [18]: 0.36; inhibition in vivo at 10 mg/kg [19]: 24.8%; inhibition in vivo at 10 mg/kg [20]: 15.9%
COC(=O)C1=C(C)N=C2Sc3ccccc3N2C1c1ccc(O)cc1 (stereo not drawn) | > 100 µM | 4.21 µM | 23800 µM | 34.2% | 7.89% | 19.7% | 39.5% | 42.1% | 25.4% | 29.4% | 3.51% | 38.2% | 40.8% | –
CCOC(=O)C1=C(C)N=C2Sc3ccccc3N2C1c1ccccc1Cl (stereo not drawn) | > 100 µM | 10.8 µM | 9260 µM | 24.8% | 2.65% | 14.6% | 28.8% | 33.6% | 18.1% | 22.6% | 1.77% | 27% | 31.4% | –
CCc1nc(Nc2nc3ccccc3s2)nc(C)c1C(C)=O | > 100 µM | > 100 µM | – | 7.56% | 0% | 0.44% | 8% | 8.89% | 1.33% | 6.22% | 0.44% | 8% | 8.44% | –
CCOC(=O)C1=C(C)NC(OC)N(CC(=O)c2ccc(OC)cc2)C1c1ccc(O)cc1 (stereo not drawn) | > 100 µM | 9.8 µM | 10.2 µM | – | – | – | – | – | – | – | – | – | – | –
CCOC(=O)C1=C(C)NC(OC)N(CC(=O)c2ccccc2)C1c1ccc(C)cc1 (stereo not drawn) | > 100 µM | 19.2 µM | 5210 µM | – | – | – | – | – | – | – | – | – | – | –
CCOC(=O)C1=C(C)NC(OC)N(CC(=O)c2ccc(OC)cc2)C1c1ccc(C)cc1 (stereo not drawn) | > 100 µM | 5.1 µM | 19.6 µM | – | – | – | – | – | – | – | – | – | – | –
CCOC(=O)C1=C(C)NC(OC)N(CC(=O)c2ccc(Cl)cc2)C1c1ccc(OC)cc1 (stereo not drawn) | > 100 µM | 30.3 µM | 3300 µM | – | – | – | – | – | – | – | – | – | – | –
CCOC(=O)C1=C(C)NC(OC)N(CC(=O)c2ccc(Cl)cc2)C1c1ccc(C)cc1 (stereo not drawn) | > 100 µM | 29.2 µM | 3420 µM | – | – | – | – | – | – | – | – | – | – | –
CCOC(=O)C1=C(C)NC(OC)N(CC(=O)c2ccccc2)C1c1ccccc1 (stereo not drawn) | > 100 µM | 23.3 µM | 4290 µM | – | – | – | – | – | – | – | – | – | – | –
CCOC(=O)C1=C(C)NC(OC)N(CC(=O)c2ccc(Cl)cc2)C1c1ccccc1 (stereo not drawn) | > 100 µM | 33.3 µM | 3000 µM | – | – | – | – | – | – | – | – | – | – | –
CC(C)Cc1ccc(C(C)C(=O)O)cc1 (stereo not drawn) [IBUPROFEN] | – | – | – | – | – | – | – | – | – | – | – | – | – | UI [18]: 1.97

Second part, led by results:

IC50 [4] | IC50 ([9]; read-out: IC50) | IC50 ([9]; read-out: pIC50 (converted)) | SMILES | inhibition in vivo at 10 mg/kg [1] | inhibition in vivo at 10 mg/kg [2] | inhibition in vivo at 10 mg/kg [3] | inhibition in vivo at 10 mg/kg [5] | inhibition in vivo at 10 mg/kg [6] | inhibition in vivo at 10 mg/kg [7] | inhibition in vivo at 10 mg/kg [8] | inhibition in vivo at 10 mg/kg [10] | inhibition in vivo at 10 mg/kg [11] | inhibition in vivo at 10 mg/kg [12] | also measured
> 100 µM | > 100 µM | – | CC(=O)c1c(C)nc(Nc2nc3ccccc3s2)nc1C | 7.08% | 0.44% | 0.88% | 7.52% | 8.41% | 2.21% | 5.31% | 0.88% | 7.52% | 7.96% | –
> 100 µM | 18.2 µM | 5490 µM | CCOC(=O)C1=C(C)NC(OC)N(CC(=O)c2ccc(OC)cc2)C1c1ccc(Cl)cc1 (stereo not drawn) | – | – | – | – | – | – | – | – | – | – | –
> 100 µM | 4.3 µM | 23300 µM | COC(=O)C1=C(C)N=C2Sc3ccccc3N2C1c1ccccc1O (stereo not drawn) | 33% | 8.48% | 19.6% | 42% | 46.4% | 24.1% | 26.3% | 3.57% | 36.6% | 43.8% | –
> 100 µM | 4.37 µM | 22900 µM | COC(=O)C1=C(C)N=C2Sc3ccccc3N2C1c1ccc(N(C)C)cc1 (stereo not drawn) | 24.8% | 2.65% | 14.6% | 28.8% | 33.6% | 18.1% | 22.6% | 1.77% | 27% | 31.4% | –
> 100 µM | 41.3 µM | 2420 µM | CCOC(=O)C1=C(C)NC(OC)N(CC(=O)c2ccc(Cl)cc2)C1c1ccc(Cl)cc1 (stereo not drawn) | – | – | – | – | – | – | – | – | – | – | –
> 100 µM | 15.2 µM | 6580 µM | CCOC(=O)C1=C(C)NC(OC)N(CC(=O)c2ccc(Cl)cc2)C1c1ccc(O)cc1 (stereo not drawn) | – | – | – | – | – | – | – | – | – | – | –
> 100 µM | 4.1 µM | 24.4 µM | CCOC(=O)C1=C(C)NC(OC)N(CC(=O)c2ccc(OC)cc2)C1c1ccc(OC)cc1 (stereo not drawn) | – | – | – | – | – | – | – | – | – | – | –
> 100 µM | 31.3 µM | 3190 µM | CCOC(=O)C1=C(C)NC(OC)N(CC(=O)c2ccccc2)C1c1ccc(Cl)cc1 (stereo not drawn) | – | – | – | – | – | – | – | – | – | – | –
> 100 µM | 7.4 µM | 13.5 µM | CCOC(=O)C1=C(C)NC(OC)N(CC(=O)c2ccccc2)C1c1ccc(OC)cc1 (stereo not drawn) | – | – | – | – | – | – | – | – | – | – | –
> 100 µM | 13.3 µM | 7.52 µM | CCOC(=O)C1=C(C)NC(OC)N(CC(=O)c2ccc(OC)cc2)C1c1ccccc1 (stereo not drawn) | – | – | – | – | – | – | – | – | – | – | –
> 100 µM | 10.2 µM | 9.8 µM | CCOC(=O)C1=C(C)NC(OC)N(CC(=O)c2ccccc2)C1c1ccc(O)cc1 (stereo not drawn) | – | – | – | – | – | – | – | – | – | – | –

From ChEMBL document CHEMBL3616444, “Design, synthesis and pharmacological evaluation of pyrimidobenzothiazole-3-carboxylate derivatives as selective L-type calcium channel blockers” (Bioorg Med Chem, 2015)
